Experimental data: PubChem BioAssay AID2465 (Broad Institute, 2010)
Several values for one entry are separate records, joined by “and”; a condition that tells them apart may be missing. Equal values may be shown once. Hit rate of the full screen: of about 24,000 compounds, fewer than 10 were called active. Rule as the data show it: active = caspase activation above about 5.9%; inconclusive = no clear call, values can overlap the other calls; inactive = below about 2.2%. A selection follows.

Experiment: Bcl2-A1 antagonists releasing BIM, apoptosis – cell-based, luminescence, HTS, two replicates, primary screen (AID 2465)
Settings: MEF A1-2A-BIM cells, caspase-Glo luminescence, 3 h; stronger effect = higher value; percent of clofoctol response, DMSO zero; concentration not given here
Procedure, shortened: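 Material: A1-2A-BIM-expressing MEF cells. Buffer or medium: RPMI-1640 plus 10% FBS. Incubation: cells settled overnight, compound exposure 3 h at 37 °C, 5% CO2. Signal: Caspase-Glo 3/7 luminescence, 1 h at room temperature.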

Caspase activation, inactive:
COc1ccc(S(=O)(=O)Nc2ccc3c(c2)C(=O)N([C@@H](C)CO)C[C@H](C)[C@H](CN(C)S(=O)(=O)c2c(C)noc2C)OCCCC[C@@H](C)O3)cc1 0.0111%, C[C@@H]1CCCCO[C@@H](CN(C)C(=O)NC2CCCCC2)[C@H](C)CN([C@H](C)CO)C(=O)c2cc(NC(=O)c3ccccc3)ccc2O1 0.223%, C[C@H]1CN([C@@H](C)CO)C(=O)c2cccc(NS(=O)(=O)c3ccc(Cl)cc3)c2O[C@@H]1CN(C)Cc1ccc(Oc2ccccc2)cc1 1%, C[C@H](CO)N1C[C@H](C)[C@H](CN(C)Cc2ccc(C(=O)O)cc2)Oc2ccc(NS(=O)(=O)c3cn(C)cn3)cc2CC1=O -0.00308%, C[C@@H]1CN([C@H](C)CO)C(=O)Cc2cc(NC(=O)c3ccncc3)ccc2O[C@H]1CN(C)S(=O)(=O)c1cccs1 0.361%, COc1ccc(CN(C)C[C@@H]2OCCCC[C@@H](C)Oc3ccc(NS(=O)(=O)c4ccc(C)cc4)cc3C(=O)N([C@@H](C)CO)C[C@H]2C)cc1 0.1%, Cc1noc(C)c1S(=O)(=O)Nc1ccc2c(c1)C(=O)N([C@H](C)CO)C[C@H](C)[C@H](CN(C)C(=O)NC1CCCCC1)OCCCC[C@H](C)O2 -1.41%, O=C(N/N=C/[C@H](O)[C@@H](O)[C@H](O)[C@H](O)CO)c1ccccc1O -0.678%, C[C@H]1CCCCO[C@H](CN(C)C(=O)Nc2ccc3c(c2)OCO3)[C@@H](C)CN([C@@H](C)CO)C(=O)c2cc(NC(=O)Nc3ccccc3)ccc2O1 0.0515%, C[C@H]1CN([C@@H](C)CO)C(=O)c2cccc(NC(=O)Nc3ccccc3)c2O[C@@H]1CN(C)C(=O)Nc1cccc2ccccc12 -0.864%, [N-]=[N+]=NC[C@H](Cc1ccccc1)NC(=O)Nc1ccccc1 -3.77% and 0.143%, COc1ccc(S(=O)(=O)Nc2ccc3c(c2)C(=O)N([C@H](C)CO)C[C@H](C)[C@@H](CN(C)Cc2ccccc2)OCCCC[C@@H](C)O3)cc1 0.258%, Cc1cccc(S(=O)(=O)N(C)C[C@H]2OCc3cnnn3CCCC(=O)N([C@@H](C)CO)C[C@H]2C)c1 -0.906%, COc1ccc(S(=O)(=O)Nc2ccc3c(c2)C(=O)N([C@@H](C)CO)C[C@@H](C)[C@H](CN(C)C(=O)Nc2ccc(C(F)(F)F)cc2)OCCCC[C@@H](C)O3)cc1 -0.653%, C[C@@H]1CCCCO[C@@H](CN(C)S(=O)(=O)c2ccccc2)[C@H](C)CN([C@H](C)CO)C(=O)c2cc(NC(=O)Nc3ccc4c(c3)OCO4)ccc2O1 -1.23%, C[C@H]1CN([C@@H](C)CO)C(=O)c2cc(N(C)C)ccc2O[C@@H]1CN(C)S(=O)(=O)c1ccc(Cl)cc1 -0.761%, C[C@H]1CCCCO[C@@H](CN(C)S(=O)(=O)c2ccc(Cl)cc2)[C@@H](C)CN([C@@H](C)CO)C(=O)c2cc(NS(=O)(=O)c3cn(C)cn3)ccc2O1 -0.712%, C[C@@H]1CN([C@H](C)CO)C(=O)c2cc(NS(=O)(=O)c3ccc(F)cc3)ccc2O[C@@H]1CN(C)S(C)(=O)=O -0.125%, COc1ccc(S(=O)(=O)N(C)C[C@@H]2OCCCC[C@@H](C)Oc3ccc(NC(=O)CCCN(C)C)cc3C(=O)N([C@@H](C)CO)C[C@@H]2C)cc1 0.265%, COc1ccc(S(=O)(=O)Nc2ccc3c(c2)C(=O)N([C@H](C)CO)C[C@@H](C)[C@H](CN(C)S(=O)(=O)c2ccc(Cl)cc2)OCCCC[C@@H](C)O3)cc1 -1.08%, C[C@@H]1CCCCO[C@@H](CN(C)Cc2ccc(C(F)(F)F)cc2)[C@H](C)CN([C@H](C)CO)C(=O)c2cc(NS(=O)(=O)c3ccc(F)cc3)ccc2O1 -0.24%, COc1ccc(NC(=O)Nc2ccc3c(c2)C(=O)N([C@H](C)CO)C[C@H](C)[C@@H](CN(C)Cc2ccccc2)OCCCC[C@H](C)O3)cc1 0.0689%, C[C@@H]1CCCCO[C@H](CN(C)C(=O)Nc2cccc3ccccc23)[C@@H](C)CN([C@@H](C)CO)C(=O)c2cc(NC(=O)Nc3ccc(F)cc3)ccc2O1 0.273%, Cc1noc(C)c1NC(=O)N(C)C[C@@H]1Oc2c(NC(=O)CCCCCC(=O)Nc3ccccc3N)cccc2C(=O)N([C@H](C)CO)C[C@@H]1C 1.76%, C[C@H](CO)N1C[C@H](C)[C@H](CN(C)Cc2ccccc2)OCCCC[C@H](C)Oc2ccc(NC(=O)Cc3ccccc3)cc2C1=O -0.193%, C[C@@H]1CN([C@@H](C)CO)C(=O)c2cccc(NC(=O)CCCCCC(=O)Nc3ccccc3N)c2O[C@H]1CN(C)C(=O)Nc1ccccc1 0.335%, Cc1noc(C)c1S(=O)(=O)N(C)C[C@H]1OCCCC[C@H](C)Oc2ccc(NC(=O)c3ccccc3)cc2C(=O)N([C@@H](C)CO)C[C@H]1C -0.984%, C[C@@H]1CN([C@H](C)CO)C(=O)c2cc(NC(=O)CCCN(C)C)ccc2O[C@H]1CN(C)S(=O)(=O)c1ccc(Cl)cc1 -1.33%, C[C@@H]1CCCCO[C@H](CN(C)C(=O)CCCN(C)C)[C@H](C)CN([C@@H](C)CO)C(=O)c2cc(NS(=O)(=O)c3ccc(Cl)cc3)ccc2O1 0.532%, COc1ccc(NC(=O)Nc2ccc3c(c2)CC(=O)N([C@@H](C)CO)C[C@@H](C)[C@H](CN(C)C(=O)NC2CCCCC2)O3)cc1 -1.36%, COc1ccc(S(=O)(=O)N(C)C[C@H]2Oc3c(NS(=O)(=O)c4ccc(F)cc4)cccc3C(=O)N([C@H](C)CO)C[C@H]2C)cc1 -0.361%, COC(=O)CCCCCCC(=O)N/N=C/c1ccc(I)cc1 0.387%, C[C@@H]1CN([C@H](C)CO)C(=O)c2cc(NC(=O)Nc3ccc(C(F)(F)F)cc3)ccc2O[C@@H](C)CCCCO[C@@H]1CN(C)Cc1ccc(C(F)(F)F)cc1 0.82%
